The test system of one assay is Vero. Nature of the assay: Cytotoxicity against African green monkey Vero cells assessed as growth inhibition after 48 hrs by MTT assay. The format is cell-based. The note with it: Chlorocebus sabaeus. The procedure, abridged:
(§1)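 Cells grown in DMEM with 10% FBS plus antibiotics at 37 °C under 5% CO2. 5×10^3 cells/well seeded and cultured overnight, then exposed to a range of concentrations for 48 h. Working dilutions made in DMEM from 25 mM DMSO stocks, with DMSO vehicle controls and vincristine as positive control. MTT at 1 mg/mL for 4 h, formazan dissolved in DMSO, A570. Viability taken relative to vehicle after blank subtraction.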
For orientation: Tetrazolium dyes change colour on reduction, which living cells bring about.

The test system of assay [1] is MCF7. Nature of the assay: Cytotoxicity against human MCF7 cells assessed as growth inhibition after 48 hrs by MTT assay. The format is functional, cell-based. Conditions: MCF7, 48 h. The procedure, abridged:
as §1

Assay [2] concerns MCF7. Nature of the assay: Inhibition of cell migration of human MCF7 cells after 24 hrs by inverted microscopy based monolayer wound healing migration assay. The format is functional. The procedure, abridged: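 About 1×10^5 MCF-7 cells/well grown in DMEM to 80% confluence, then a single scratch made. Debris washed off with PBS and cells treated with test compound, with vincristine as positive control and a vehicle control. Wound gap imaged at 0, 24 and 48 h by inverted microscopy with a stage and eyepiece micrometer. Run in triplicate.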

Assay [3] concerns MCF7. In words: Induction of apoptosis in human MCF7 cells assessed as fragmented nuclei formation at 10 uM after 24 hrs by Acridine orange-ethidium bromide dual staining based fluorescence microscopic analysis. The assay is classed as functional, cell-based. In a few lines: (§2)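 MCF-7 cells in 96-well plates exposed to test compound for 24 h at 37 °C in 5% CO2. Gross morphology first checked by phase contrast. Medium then removed and acridine orange (7.5 μg)/ethidium bromide (25 μg) stain added. Cells viewed by fluorescence microscopy through an FITC filter and scored as viable, early apoptotic, late apoptotic or nonviable by colour and nuclear form, against vehicle control.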

The subject of assay [4] is MCF7. In words: Induction of apoptosis in human MCF7 cells assessed as expression in caspase 2 at 10 uM after 24 hrs by spectrofluorimetric analysis. The assay is classed as functional, cell-based. The procedure, abridged: (§3)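 Initiator caspases 2, 8 and 9 measured in MCF-7 cells after 24 h exposure to 10 μM, using a fluorogenic caspase profiling kit (ex 380/em 460 nm). Signals normalized to vehicle control, set as 1, and expressed as fold change. Mean ± SD of three independent trials.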

Assay [5] relates to MCF7. In words: Induction of apoptosis in human MCF7 cells assessed as condensed nuclei formation at 10 uM after 24 hrs by Acridine orange-ethidium bromide dual staining based fluorescence microscopic analysis. The assay is classed as functional, cell-based. The procedure, abridged: as §2
Assay [6] relates to MCF7. Nature of the assay: Induction of apoptosis in human MCF7 cells assessed as cell shrinkage at 10 uM after 24 hrs by Acridine orange-ethidium bromide dual staining based fluorescence microscopic analysis. The assay is classed as functional.
Assay [7] relates to MCF7. In words: Induction of apoptosis in human MCF7 cells assessed as reduction in cell volume at 10 uM after 24 hrs by APOPercentage dye based light microscopic analysis. The assay is classed as functional. The procedure, abridged:
(§4)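 1×10^4 MCF-7 cells grown 48 h to sub-confluence in 96-well plates, then exposed for 24 h. Medium replaced with medium containing APOPercentage dye (phosphatidylserine exposure) for 1 h. Purple-red cells imaged by light microscopy. Cells then lysed and released dye read at 550 nm, against vehicle control.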

Assay [8] concerns MCF7. In words: Induction of apoptosis in human MCF7 cells assessed as nuclear fragmented DNA formation at 10 uM after 24 hrs by Hoechst 33342 staining based bright blue field inverted fluorescence microscopic analysis. The assay is classed as functional, cell-based. In a few lines: (§5)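 Treated MCF-7 cells were incubated for 10 min with Hoechst 33342 stock diluted 1:2,000 in PBS. Nuclei were examined by inverted fluorescence microscopy for condensation and fragmentation, compared with vehicle-control cells.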

Assay [9] deals with MCF7. In words: Induction of apoptosis in human MCF7 cells assessed as condensed chromatin formation at 10 uM after 24 hrs by Acridine orange-ethidium bromide dual staining based fluorescence microscopic analysis. The assay is classed as functional, cell-based. In a few lines:
as §2

Assay [10] deals with MCF7. Nature of the assay: Induction of apoptosis in human MCF7 cells assessed as loss of cell membrane integrity at 10 uM after 24 hrs by Acridine orange-ethidium bromide dual staining based fluorescence microscopic analysis. The assay is classed as functional.
Assay [11] relates to MCF7. Nature of the assay: Induction of apoptosis in human MCF7 cells assessed as expression in caspase 8 at 10 uM after 24 hrs by spectrofluorimetric analysis. The assay is classed as functional, cell-based. The procedure, abridged:
as §3

Assay [12] relates to MCF7. In words: Induction of apoptosis in human MCF7 cells assessed as early apoptotic cells at 10 uM after 24 hrs by Acridine orange-ethidium bromide dual staining based fluorescence microscopic analysis. The format is functional, cell-based. In a few lines:
as §2

Assay [13] deals with MCF7. Nature of the assay: Induction of apoptosis in human MCF7 cells assessed as nuclear chromatin condensation at 10 uM after 24 hrs by Hoechst 33342 staining based bright blue field inverted fluorescence microscopic analysis. The format is functional, cell-based. The procedure, abridged: as §5
Assay [14] concerns MCF7. In words: Induction of apoptosis in human MCF7 cells assessed as formation of apoptotic body at 10 uM after 24 hrs by Acridine orange-ethidium bromide dual staining based fluorescence microscopic analysis. The format is functional, cell-based.
The subject of assay [15] is MCF7. Nature of the assay: Induction of apoptosis in human MCF7 cells assessed as late apoptotic cells at 10 uM after 24 hrs by fluorescein-12-dUTP/propidium iodide staining based TUNEL assay. The assay is classed as functional, cell-based. The procedure, abridged:
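About 1×10^5 MCF-7 cells/well in 24-well plates treated for 24 h. Cells fixed in 4% paraformaldehyde and permeabilized with 0.2% Triton X-100. Labelled with 50 µM fluorescein-12-dUTP and rTdT for 1 h at 37 °C, stopped with 2×SSC, counterstained with 1 mg/mL propidium iodide. Green TUNEL-positive nuclei scored by fluorescence microscopy.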

The test system of assay [16] is MCF7. Nature of the assay: Induction of apoptosis in human MCF7 cells assessed as dead cells at 10 uM after 24 hrs by Acridine orange-ethidium bromide dual staining based fluorescence microscopic analysis. The format is functional, cell-based. The procedure, abridged:
as §2

In assay [17] the test system is MCF7. Nature of the assay: Induction of apoptosis in human MCF7 cells assessed as late apoptotic cells at 10 uM after 24 hrs by Acridine orange-ethidium bromide dual staining based fluorescence microscopic analysis. The format is functional, cell-based. The procedure, abridged:
as §2

Assay [18] has as its system MCF7. Nature of the assay: Induction of apoptosis in human MCF7 cells assessed as deviations in cell morphology at 10 uM after 24 hrs by Acridine orange-ethidium bromide dual staining based fluorescence microscopic analysis. The assay is classed as functional.
Assay [19] concerns MCF7. In words: Induction of apoptosis in human MCF7 cells assessed as expression in caspase 9 at 10 uM after 24 hrs by spectrofluorimetric analysis. The format is functional, cell-based. The procedure, abridged: as §3
The subject of assay [20] is MCF7. Nature of the assay: Induction of apoptosis in human MCF7 cells assessed as chromatin condensation at 10 uM after 24 hrs by APOPercentage dye based light microscopic analysis. The assay is classed as functional, cell-based. The procedure, abridged:
as §4

The source made the active and inactive calls. The rule behind the calls is not given here.

The IC50 is the point on the concentration scale where inhibition reaches its midpoint. On to `C/C(=N/c1nnc(Cc2c[nH]c3ccccc23)s1)c1cc2cc(Br)ccc2oc1=O`, for which the values for the IC50 with Vero and in the assay on MCF7 [1] were 113 µM and 82.1 µM, respectively.
Turning to `C/C(=N/c1nnc(CCCc2c[nH]c3ccccc23)s1)c1cc2cc(Br)ccc2oc1=O`, the inhibition entry with MCF7 [2] was “Active”. Also, the outcome in the assay on MCF7 [3], with MCF7 [5], with MCF7 [6], with MCF7 [7], with MCF7 [8] and with MCF7 [9] was Active. In addition, the result with MCF7 [10], in the assay with MCF7 [11], in the assay with MCF7 [12], in the assay with MCF7 [13], with MCF7 [14] and with MCF7 [15] was Active. The outcome in the assay on MCF7 [16], in the assay on MCF7 [17], in the assay on MCF7 [18], in the assay with MCF7 [19] and with MCF7 [20] was Active. Moreover, the result with MCF7 [4] was inactive. In addition, the results for the IC50 in the assay with Vero and in the assay with MCF7 [1] were 116 µM and 8.01 µM, respectively.
Regarding `C/C(=N/c1nnc(CCc2c[nH]c3ccccc23)s1)c1cc2cc(Br)ccc2oc1=O`, the IC50 with Vero was 43.1 µM; in the assay on MCF7 [1] it was 36.1 µM.

The record behind these values is ChEMBL document CHEMBL4138106, “Indole-coumarin-thiadiazole hybrids: An appraisal of their MCF-7 cell growth inhibition, apoptotic, antimetastatic and computational Bcl-2 binding potential” (Eur J Med Chem, 2017).
